Some results are limits rather than exact numbers.

One may read the MIC as the lowest concentration that inhibits growth of the organism. Read a high MIC as a need for much substance.

The first test concerns Escherichia coli. In words: Antibacterial activity against Escherichia coli ATCC 25922 after 24 hrs by broth microdilution assay. The test is classed as functional. The note with it: ATCC 25922, 24 h. The procedure, abridged: (§1)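 Broth microdilution MIC in Mueller-Hinton broth; serial doubling dilutions over 0.0024-1.25 mg/mL. Overnight broth cultures, inoculum adjusted to 2 × 10^6 cfu/mL final per well. Incubated at 37 °C for 24 h. MIC read as the lowest concentration without visible growth (no turbidity). Duplicate wells, repeated twice; levofloxacin as positive control.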
On the technique in general: Broth dilution looks for growth in wells or tubes with falling amounts of substance.
In the case of `C=C(C(CC1OC1(C)C)OC(=O)/C(C)=C\C)[C@H]1C[C@H]2O[C@@]2(C)C[C@H]1OC(=O)/C(C)=C\C` (some centres not stated), the MIC was > 62.5 µg/mL.

In the case of `C=C(C(CC(O)C(C)(C)O)OC(=O)/C(C)=C\C)[C@H]1C[C@H]2O[C@@]2(C)[C@@H](O)[C@H]1OC(=O)/C(C)=C\C` (some centres not stated), the MIC was > 62.5 µg/mL.

As for `C=C(C(CC(O)C(C)(C)O)OC(=O)/C(C)=C\C)[C@H]1C[C@H]2O[C@@]2(C)C(=O)[C@@H]1OC(=O)/C(C)=C\C` (some centres not stated), the MIC was > 62.5 µg/mL.

Turning to `C=C(C(CC1OC1(C)C)OC(=O)/C(C)=C\C)[C@H]1C[C@H](Cl)[C@@](C)(O)[C@@H](O)[C@H]1OC(=O)/C(C)=C\C` (some centres not stated), the minimum inhibitory concentration (MIC) was > 62.5 µg/mL.

In the case of `C=C(C(CC1OC1(C)C)OC(=O)/C(C)=C\C)[C@H]1C[C@H]2O[C@@]2(C)[C@H](OC(=O)/C(C)=C\C)[C@@H]1O` (some centres not stated), the minimal inhibitory concentration (MIC) is > 62.5 µg/mL.

Regarding `C=C(C(CC1OC1(C)C)OC(=O)/C(C)=C\C)[C@H]1C[C@H](OC(=O)/C(C)=C\C)[C@@](C)(O)[C@@H](OC(=O)/C(C)=C\C)[C@H]1O` (some centres not stated), the MIC was > 62.5 µg/mL.

Regarding `C=C(C(CC1OC1(C)C)OC(=O)/C(C)=C\C)[C@H]1C[C@@H]2O[C@]2(C)[C@@H](OC(=O)/C(C)=C\C)[C@@H]1O` (some centres not stated), the MIC is > 62.5 µg/mL.

Consider `C=C(C(CC1OC1(C)C)OC(=O)/C(C)=C\C)[C@H]1C[C@H]2O[C@@]2(C)[C@@H](OC(=O)/C(C)=C\C)[C@H]1OC(=O)/C(C)=C\C` (some centres not stated), for which the MIC is > 62.5 µg/mL.

The next test deals with Staphylococcus aureus. In words: Antibacterial activity against methicillin-resistant Staphylococcus aureus isolate after 24 hrs by broth microdilution assay. The test is classed as functional.
Conditions: not given
Summed up:
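Clinical MRSA isolate; broth microdilution in Mueller-Hinton broth, twofold serial dilutions over 0.0024-1.25 mg/mL, final inoculum 2 × 10^6 cfu/mL from overnight broth culture; 37 °C, 24 h. MIC taken as lowest concentration without visible turbidity. Duplicate wells, repeated twice; levofloxacin positive control.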
As to `C=C(C(CC1OC1(C)C)OC(=O)/C(C)=C\C)[C@H]1C[C@H]2O[C@@]2(C)C[C@H]1OC(=O)/C(C)=C\C` (some centres not stated), the minimal inhibitory concentration (MIC) is > 62.5 µg/mL.

Regarding `C=C(C(CC(O)C(C)(C)O)OC(=O)/C(C)=C\C)[C@H]1C[C@H]2O[C@@]2(C)[C@@H](O)[C@H]1OC(=O)/C(C)=C\C` (some centres not stated), the MIC is > 62.5 µg/mL.

In the case of `C=C(C(CC(O)C(C)(C)O)OC(=O)/C(C)=C\C)[C@H]1C[C@H]2O[C@@]2(C)C(=O)[C@@H]1OC(=O)/C(C)=C\C` (some centres not stated), the minimal inhibitory concentration (MIC) was > 62.5 µg/mL.

Regarding `C=C(C(CC1OC1(C)C)OC(=O)/C(C)=C\C)[C@H]1C[C@H](Cl)[C@@](C)(O)[C@@H](O)[C@H]1OC(=O)/C(C)=C\C` (some centres not stated), the minimal inhibitory concentration (MIC) is > 62.5 µg/mL.

On to `C=C(C(CC1OC1(C)C)OC(=O)/C(C)=C\C)[C@H]1C[C@H]2O[C@@]2(C)[C@H](OC(=O)/C(C)=C\C)[C@@H]1O` (some centres not stated), for which the MIC is > 62.5 µg/mL.

As to `C=C(C(CC1OC1(C)C)OC(=O)/C(C)=C\C)[C@H]1C[C@H](OC(=O)/C(C)=C\C)[C@@](C)(O)[C@@H](OC(=O)/C(C)=C\C)[C@H]1O` (some centres not stated), the MIC is > 62.5 µg/mL.

For `C=C(C(CC1OC1(C)C)OC(=O)/C(C)=C\C)[C@H]1C[C@@H]2O[C@]2(C)[C@@H](OC(=O)/C(C)=C\C)[C@@H]1O` (some centres not stated), the minimal inhibitory concentration (MIC) is > 62.5 µg/mL.

Consider `C=C(C(CC1OC1(C)C)OC(=O)/C(C)=C\C)[C@H]1C[C@H]2O[C@@]2(C)[C@@H](OC(=O)/C(C)=C\C)[C@H]1OC(=O)/C(C)=C\C` (some centres not stated), for which the MIC was > 62.5 µg/mL.

The subject of a further test is Staphylococcus aureus. In words: Antibacterial activity against Staphylococcus aureus ATCC 25923 after 24 hrs by broth microdilution assay. Type of test: functional. The note with it: ATCC 25923, 24 h. Summed up: as §1
In the case of `C=C(C(CC1OC1(C)C)OC(=O)/C(C)=C\C)[C@H]1C[C@H]2O[C@@]2(C)C[C@H]1OC(=O)/C(C)=C\C` (some centres not stated), the MIC was > 62.5 µg/mL.

`C=C(C(CC(O)C(C)(C)O)OC(=O)/C(C)=C\C)[C@H]1C[C@H]2O[C@@]2(C)[C@@H](O)[C@H]1OC(=O)/C(C)=C\C` (some centres not stated): the MIC is > 62.5 µg/mL.

In the case of `C=C(C(CC(O)C(C)(C)O)OC(=O)/C(C)=C\C)[C@H]1C[C@H]2O[C@@]2(C)C(=O)[C@@H]1OC(=O)/C(C)=C\C` (some centres not stated), the MIC was > 62.5 µg/mL.

For the molecule `C=C(C(CC1OC1(C)C)OC(=O)/C(C)=C\C)[C@H]1C[C@H](Cl)[C@@](C)(O)[C@@H](O)[C@H]1OC(=O)/C(C)=C\C` (some centres not stated), the MIC was > 62.5 µg/mL.

For `C=C(C(CC1OC1(C)C)OC(=O)/C(C)=C\C)[C@H]1C[C@H]2O[C@@]2(C)[C@H](OC(=O)/C(C)=C\C)[C@@H]1O` (some centres not stated), the MIC is > 62.5 µg/mL.

For the molecule `C=C(C(CC1OC1(C)C)OC(=O)/C(C)=C\C)[C@H]1C[C@H](OC(=O)/C(C)=C\C)[C@@](C)(O)[C@@H](OC(=O)/C(C)=C\C)[C@H]1O` (some centres not stated), the minimum inhibitory concentration (MIC) is > 62.5 µg/mL.

Take `C=C(C(CC1OC1(C)C)OC(=O)/C(C)=C\C)[C@H]1C[C@@H]2O[C@]2(C)[C@@H](OC(=O)/C(C)=C\C)[C@@H]1O` (some centres not stated): the MIC is > 62.5 µg/mL.

Take `C=C(C(CC1OC1(C)C)OC(=O)/C(C)=C\C)[C@H]1C[C@H]2O[C@@]2(C)[C@@H](OC(=O)/C(C)=C\C)[C@H]1OC(=O)/C(C)=C\C` (some centres not stated): the minimum inhibitory concentration (MIC) is > 62.5 µg/mL.

The test system of another test is Candida albicans. In words: Antifungal activity against Candida albicans after 48 hrs by broth microdilution assay. The test is classed as functional.
Conditions: not given
Summed up: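 Yeast tested by broth microdilution in Mueller-Hinton broth; samples serially doubled over 0.0024-1.25 mg/mL. Inoculum from overnight broth culture, final 2 × 10^6 cfu/mL per well. Plates held at 30 °C for 48 h. MIC taken as the lowest concentration showing no turbidity. Duplicate, repeated twice; fluconazole positive control.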
As to `C=C(C(CC1OC1(C)C)OC(=O)/C(C)=C\C)[C@H]1C[C@H]2O[C@@]2(C)C[C@H]1OC(=O)/C(C)=C\C` (some centres not stated), the minimal inhibitory concentration (MIC) was > 62.5 µg/mL.

Consider `C=C(C(CC(O)C(C)(C)O)OC(=O)/C(C)=C\C)[C@H]1C[C@H]2O[C@@]2(C)[C@@H](O)[C@H]1OC(=O)/C(C)=C\C` (some centres not stated), for which the minimal inhibitory concentration (MIC) was > 62.5 µg/mL.

With `C=C(C(CC(O)C(C)(C)O)OC(=O)/C(C)=C\C)[C@H]1C[C@H]2O[C@@]2(C)C(=O)[C@@H]1OC(=O)/C(C)=C\C` (some centres not stated), the MIC is > 62.5 µg/mL.

As for `C=C(C(CC1OC1(C)C)OC(=O)/C(C)=C\C)[C@H]1C[C@H](Cl)[C@@](C)(O)[C@@H](O)[C@H]1OC(=O)/C(C)=C\C` (some centres not stated), the minimal inhibitory concentration (MIC) was > 62.5 µg/mL.

On to `C=C(C(CC1OC1(C)C)OC(=O)/C(C)=C\C)[C@H]1C[C@H]2O[C@@]2(C)[C@H](OC(=O)/C(C)=C\C)[C@@H]1O` (some centres not stated), for which the MIC was > 62.5 µg/mL.

`C=C(C(CC1OC1(C)C)OC(=O)/C(C)=C\C)[C@H]1C[C@H](OC(=O)/C(C)=C\C)[C@@](C)(O)[C@@H](OC(=O)/C(C)=C\C)[C@H]1O` (some centres not stated): the MIC was > 62.5 µg/mL.

Turning to `C=C(C(CC1OC1(C)C)OC(=O)/C(C)=C\C)[C@H]1C[C@@H]2O[C@]2(C)[C@@H](OC(=O)/C(C)=C\C)[C@@H]1O` (some centres not stated), the MIC is > 62.5 µg/mL.

For `C=C(C(CC1OC1(C)C)OC(=O)/C(C)=C\C)[C@H]1C[C@H]2O[C@@]2(C)[C@@H](OC(=O)/C(C)=C\C)[C@H]1OC(=O)/C(C)=C\C` (some centres not stated), the minimal inhibitory concentration (MIC) was > 62.5 µg/mL.

Values taken from ChEMBL document CHEMBL1157336, “Bisabolane sesquiterpenes from the roots of Ligularia cymbulifera” (2006).
